# Rows were chosen to be rich in hits. Some 4.1% of all compounds tested hit in one or more screens of this group.
# Autophagy HCS – alters autophagy in cells. MEF GFP-LC3 puncta imaging; test concentration mostly 10 µM. actives 0.98% (n = 190,000). calls only at 10 µM (by protocol);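 active = percentage of spot-positive cells more than 3 SD above its plate mean, without a fluorescence outlier flag or 80% toxicity; inconclusive = no clear call, values can overlap the other calls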;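 note: spot-positive cell cutoff set from DMSO-treated cells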
# ROMK mod – modulators of human ROMK potassium channel; P48048; Tet-inducible ROMK, thallium flux fluorescence; actives lie on both sides; B-score at 10 µM; actives 2% (n = 130,000);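 active = signal ratio slope over the read window, or its plate-corrected B-score, at least 3 SD from the plate mean, either direction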;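 note: B-score of the F/F0 ratio slope over 7 to 12 s after thallium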
# Target sequence (P48048 whole entry, looked up): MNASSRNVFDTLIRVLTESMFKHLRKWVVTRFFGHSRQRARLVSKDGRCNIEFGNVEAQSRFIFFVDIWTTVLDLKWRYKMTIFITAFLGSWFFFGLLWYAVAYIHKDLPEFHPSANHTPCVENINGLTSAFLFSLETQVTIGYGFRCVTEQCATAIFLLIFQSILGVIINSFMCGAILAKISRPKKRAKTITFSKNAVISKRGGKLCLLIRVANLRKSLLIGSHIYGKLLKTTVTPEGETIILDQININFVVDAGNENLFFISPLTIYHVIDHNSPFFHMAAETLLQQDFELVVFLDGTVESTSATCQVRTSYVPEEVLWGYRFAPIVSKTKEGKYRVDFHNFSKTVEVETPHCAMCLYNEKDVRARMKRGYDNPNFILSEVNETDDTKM
# Dynein transport – dynein cargo transport inhibition. 3617.4 mouse cells, GR-EGFP nuclear translocation imaging; test concentration mostly 20 µM; stimulated with dexamethasone, 1 µM; active compounds read low. z-score, hits read low. actives 0.47% (n = 220,000). AID 1381;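 active = plate z-score of nuclear minus cytoplasmic receptor signal below a set negative limit, without overly bright fluorescence or cell loss, cut at about -3.5 in these data, passing the limit was not always enough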;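 note: z-score of nuclear minus cytoplasmic ring GR-EGFP intensity difference per well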
#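 medium = tetracycline-free induction medium containing charcoal-stripped FBS | probe or stimulus = dexamethasone, 1.0 µM final | timing = 48 h induction, then 1 h compound, then 30 min agonist, 37 °C | detection = automated 10x imaging of fixed Hoechst-stained cells | read-out basis = nuclear versus cytoplasmic GR-EGFP signal, averaged per well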
# Redox H2O2 prof – compounds producing H2O2 with reducing agent – biochemical, NIH compound library profiling, artefact control for MLSCN library redox annotation, primary screen | DTT-dependent redox cycling H2O2, phenol red/HRP absorbance; 100% = 100 µM peroxide control, 0% = buffer | activation, % at 10 µM | actives 0.03% (n = 200,000);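 active = activation of at least 50% relative to the plate's high and low controls in the primary single-dose screen; inactive = activation below 50%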;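 note: compound incubated with DTT at 0.8 mM final as the reducing agent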
# KCC2 mod – modulates chloride dependent transport by human KCC2; actives 2.2% (n = 190,000); KCC2 cells, thallium flux FluoZin-2 fluorescence; Q9H2X9; B-score of Tl+ flux slope (higher = more flux/activation; lower = inhibition) at 10 µM;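 active = thallium flux slope and its plate-corrected score both differing from the plate sample mean at a set confidence after two filtering rounds, in either direction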;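 note: slope of fluorescence scaled to starting intensity during 10 to 20 s after thallium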
# KCC2 secondary – confirmation of human KCC2 transport modulators. shares compounds with KCC2 mod. HEK293-KCC2, thallium flux, FluoZin2 fluorescence; active compounds read high. normalised thallium flux (F/F0 slope) at 10 µM. actives 15% (n = 3,700). AID 1713;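 active = thallium flux slope above the same plate's solvent-only control mean plus 3 SD; inconclusive = the two replicate wells disagree; inactive = no significant difference from solvent-only control wells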
# KCC2 bumet counter – thallium flux persisting under bumetanide in KCC2 cells, counter-screen secondary assay; shares compounds with KCC2 mod; HEK293-KCC2 + bumetanide/ouabain, thallium flux FluoZin2; active compounds read high; normalized thallium flux at 10 µM; actives 49% (n = 3,700); AID 1714;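 active = thallium entry rate above the same plate's blocked-transporter control wells by more than 3 SD; inconclusive = the two repeat wells disagree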;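 note: raw slope of fluorescence over initial fluorescence between 10 and 20 s after thallium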
# KCC2 secondary2 – confirmation of human KCC2 transport modulators; shares compounds with KCC2 mod; HEK293-KCC2, thallium flux FluoZin2 fluorescence; actives lie on both sides; F/F0 rise rate, 10–20 s post-thallium; normalized thallium flux at 10 µM; actives 23% (n = 3,700);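 active = thallium flux slope more than 3 SD above or below the plate's solvent-only control mean, mostly below; inconclusive = the two repeat wells disagreed; inactive = no significant shift from solvent-only controls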;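 note: raw slope with 0.1% DMSO as baseline and bumetanide as block control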
# HEK293 Tl flux – acts in parental HEK cells, KCC2 counter-screen; HEK293 parental cells, thallium flux FluoZin2, ouabain; baseline-ratio fluorescence slope, 10–20 s after thallium; shares compounds with KCC2 mod; actives 46% (n = 3,700); thallium flux rate (normalised fluorescence) at 10 µM;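 active = thallium flux rate significantly above the same plate's solvent-only control wells, beyond their mean plus 3 SD; inconclusive = the two replicate wells gave conflicting results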
# KCC2 retest ouab – KCC2 (human) modulation, ouabain retest | shares compounds with KCC2 mod | HEK293-KCC2, thallium flux FluoZin2 fluorescence; bidirectional: low = inhibitor, high = activator | raw Tl+ flux slope (below DMSO = inhibition, above = activation) at 10 µM | actives 48% (n = 3,700) | AID 1717;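 active = thallium flux slope beyond 3 SD from same-plate DMSO control mean in most replicates, usually higher, sometimes lower; inconclusive = repeat tests gave conflicting results; inactive = no significant difference from controls in most replicates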;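 note: slope of initial-normalized fluorescence between seconds 10 and 20 after thallium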
# HEK counter2 – acts in parental HEK cells, second KCC2 counter-screen; HEK293 parental, thallium flux FluoZin-2 fluorescence slope; shares compounds with KCC2 mod; actives 33% (n = 3,700); thallium flux slope at 10 µM;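 active = thallium flux slope above the same plate's solvent-control mean plus 3 SD in both duplicate wells; inconclusive = duplicate wells that disagreed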;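 note: run without ouabain in cells lacking the KCC2 cotransporter; slope of fluorescence scaled to its starting value between 10 and 20 s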
# * = called active by the depositor; i = inactive; ? = inconclusive; . = no result given.
SMILES,Autophagy HCS,ROMK mod,Dynein transport,Redox H2O2 prof,KCC2 mod,KCC2 secondary,KCC2 bumet counter,KCC2 secondary2,HEK293 Tl flux,KCC2 retest ouab,HEK counter2
O=C(/C=C(\c1ccccc1)n1cncn1)c1ccccc1,i,0.49,2.1,0,0.94,.,.,.,.,.,.
CC(/C=N/NC(=O)CNc1n[nH]c(=O)[nH]c1=O)c1ccccc1 (stereo unspecified),.,0.22,0.93,.,-0.98,.,.,.,.,.,.
Cc1[nH]n(-c2ccc([N+](=O)[O-])cc2)c(=O)c1C=NCC1CCCO1 (stereo unspecified),i,0.2,-0.93,0,-1.4,.,.,.,.,.,.
CCC1(c2ccccc2)NC(=S)N(c2ccc(C)c(C)c2)N1 (stereo unspecified),i,0.61,-0.39,0,42*,0.042*,0.11*,0.038,0.055*,0.059*,0.017*
Cc1ccc(S(=O)(=O)NC2=NCN(Cc3ccccc3)CN2)cc1,i,-0.31,2.9,0,-3.3*,0.0084,0.0061,0.033,0.0078,?,0.011
Cc1cccc(/N=C/c2c(C)[nH]n(-c3ccccc3)c2=O)n1,.,.,-0.06,.,18*,0.0098,0.032*,0.03,0.012*,?,?
CCCCNC(=O)COC(=O)c1cc(C)oc1C,i,0.6,-0.59,0,-0.012,.,.,.,.,.,.
O=C(Cc1cccs1)Nc1nc(-c2ccccc2)cs1,i,.,-0.55,2,-0.51,.,.,.,.,.,.
COc1cc(/C=C/C(=O)O)cc(S(=O)(=O)Nc2ccccc2Oc2ccccc2)c1OC,.,.,-0.53,.,0.014,.,.,.,.,.,.
O=C(N/N=C/c1ccc2c(c1)OCO2)C(O)c1ccccc1 (stereo unspecified),i,0.079,-0.47,0,4.7*,0.0079,0.0068,0.03,0.0066,0.02,0.0099
CC(=O)NC1=NN(C(C)=O)C2(S1)C(=O)N(C(C)C)c1ccc(C)cc12 (stereo unspecified),i,0.05,0.22,-4,.,0.0067,0.0049,0.029,0.0082,0.019,0.011
CC(=O)c1cccc(NC(=S)NC(=O)c2ccc(C)cc2Cl)c1,i,0.51,0.3,-2,21*,0.0058,0.062*,?,0.019*,0.036*,0.019*
COC(=O)C(NC(C)=O)(Nc1sc2c(c1C(N)=O)CCCC2)C(F)(F)F (stereo unspecified),i,0.89,0.38,0,.,0.0082,0.0059,0.029,0.0069,0.02,0.0097
Cc1ccc(C)c(C2=CSC3=NCCN23)c1,.,.,0.55,0,-0.87,.,.,.,.,.,.
O=C(NNC(=S)NC(=O)c1sc2ccccc2c1Cl)c1ccc(Cl)cc1,i,2.1,0.26,0,25*,0.017*,0.053*,?,0.037*,0.052*,0.013*
Cc1ccc(C)c(NC(=O)c2cc(-c3cccnc3)nc3ccccc23)c1,i,-0.47,-0.47,-2,0.77,.,.,.,.,.,.
Cc1ccc(NC(=S)N=Nc2c(O)[nH]c3ccccc23)cc1,i,0.27,-0.18,-2,4.3*,0.0076,0.018*,0.033,0.02*,0.032*,0.013*
O=c1oc(-c2ccc(F)cc2)nc2ccsc12,i,0.69,-1.1,0,.,0.0061,0.005,0.032,?,0.017*,0.01

# Assay outcomes: PubChem, several laboratories
